# SUMO1-SIM PPI: SUMO1-SIM interaction modulation | SUMO1 binding to a labelled peptide, TR-FRET, 1 h | inhibition, % at 20 µM | AID 602429 | 0.33% of 360,000 active | P63165; in the data active = inhibition above about 37%
# GRK2 inh: human GRK2 inhibition via aptamer displacement | bead flow cytometry, FAM-aptamer displacement from GRK2 | inhibition of aptamer binding, % at 10 µM | 0.59% of 330,000 active | AID 488847 | P25098;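 active = inhibition of aptamer binding above 40%, roughly 3 SD of noise, on plates passing a quality check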;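 note: median bead fluorescence of bound FAM aptamer so fluorescent compounds give negative values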
# Target sequence (P25098 whole entry, looked up): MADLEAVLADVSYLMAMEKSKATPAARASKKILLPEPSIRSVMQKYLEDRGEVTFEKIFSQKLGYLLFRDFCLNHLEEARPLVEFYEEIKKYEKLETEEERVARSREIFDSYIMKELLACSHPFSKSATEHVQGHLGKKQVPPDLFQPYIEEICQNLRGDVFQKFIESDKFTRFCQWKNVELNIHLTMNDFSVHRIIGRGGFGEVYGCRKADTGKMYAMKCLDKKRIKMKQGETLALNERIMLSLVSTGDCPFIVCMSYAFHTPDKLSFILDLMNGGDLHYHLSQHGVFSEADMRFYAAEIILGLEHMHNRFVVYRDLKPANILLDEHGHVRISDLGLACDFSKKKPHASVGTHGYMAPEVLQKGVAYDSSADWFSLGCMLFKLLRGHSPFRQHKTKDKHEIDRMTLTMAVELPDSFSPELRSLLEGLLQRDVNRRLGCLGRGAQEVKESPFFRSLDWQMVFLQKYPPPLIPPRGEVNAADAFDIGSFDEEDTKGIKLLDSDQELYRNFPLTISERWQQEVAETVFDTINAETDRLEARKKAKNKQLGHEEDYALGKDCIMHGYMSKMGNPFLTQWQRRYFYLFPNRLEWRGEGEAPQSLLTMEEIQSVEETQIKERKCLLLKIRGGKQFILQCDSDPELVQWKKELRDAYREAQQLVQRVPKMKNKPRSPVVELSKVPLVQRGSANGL
# STEP block: STEP (human) phosphatase inhibition. P54829. recombinant STEP, OMFP fluorogenic substrate, fluorescence. inhibition, % at 20 µM. 0.25% of 360,000 active. AID 588621;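 active = inhibition at 20 µM, scaled per plate between control wells, above about 37%, limit read from the data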
#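 medium = Bis-Tris buffer pH 6.0, 2.5 mM DTT, 0.005% Tween 20 | test system = STEP (striatal-enriched tyrosine phosphatase) enzyme, cell-free | measure = normalized % inhibition | compound dosing = 20 µM, 1% DMSO | also added = 25 µM OMFP | schedule = reaction 20 min, ambient temperature | measured by = fluorescence read at 480 nm ex / 540 nm em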
# DNMT1 block: inhibitors of human DNMT1. P26358. DNMT1 molecular beacon, Hinp1I cleavage, fluorescence. inhibition (reported as % activation of signal), % at 10 µM. 0.83% of 360,000 active. AID 588458; in the data active = inhibition above about 50%
# LMPTP inh: LMPTP (human) inhibition; recombinant LMPTP-A, OMFP fluorogenic substrate, fluorescence intensity; 0.22% of 360,000 active; inhibition, % at 20 µM; P24666;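 active = compounds that cut the enzyme signal by at least half of the control window in the single-dose screen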
#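 Test system: LMPTP-A, protein tyrosine phosphatase of low molecular weight; Input: 0.625 nM enzyme; Incubation: 50 min dark incubation at room temperature; Signal: endpoint fluorescence intensity from OMFP dephosphorylation; Read-out basis: % inhibition versus control wells.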
# Scp1 inh: Scp-1 (human) phosphatase inhibition; AID 493091; Recombinant Scp1, phosphopeptide, malachite green phosphate absorbance; inhibition, % at 20 µM; Q9GZU7; 0.88% of 340,000 active;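 active = inhibition above about 50% at 20 µM, limit read from the data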
#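 Assay system: SCP-1 catalytic fragment, aa 76-261 | Buffer or medium: Tris acetate buffer pH 5.5 with MgCl2 and Tween-20 | Compound: One concentration, 20 µM, with 1.0% DMSO | Also added: Phospho 17-mer peptide substrate | Signal: Absorbance at 630 nm | Incubation: 45 min enzyme reaction at room temperature | Measure: % inhibition of SCP-1 phosphate liberation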
# Scp-1 conf: confirmation of human Scp-1 phosphatase inhibitors | shares compounds with Scp1 inh | recombinant SCP-1 catalytic domain, phosphate release, malachite green absorbance | inhibition, % at 20 µM | 61% of 2,500 active | AID 540281
# Scp-1 MG ctr: interferes with malachite green readout, flagging false Scp-1 hits | 2,500 tested, under 10 active | apparent inhibition (interference), % at 20 µM | Colorimetric interference counterscreen, malachite green absorbance 630 nm | shares compounds with Scp1 inh | AID 540313;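 note: compounds added after enzyme reaction finished so only phosphate colour detection is probed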
# Scp-1 Tm shift: binds human Scp-1, shifting its melting temperature | shares compounds with Scp1 inh | Recombinant SCP1, Sypro Orange thermal shift Tm | thermal shift relative to vanadate control, % at 40 µM | 25% of 1,500 active | AID 540329;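 active = substances whose mean melting-temperature shift, as a percentage of the reference inhibitor's shift, reaches about 5.3%, limit read from the data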
# Hits are given with their value; n = inactive; x = not tested or not shown. Rows were chosen to be rich in hits. Some 2.2% of all compounds tested hit in one or more screens of this group.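 Rule for the calls, unless noted: active = inhibition of at least 30% at 20 µM; inactive = the rest.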
SMILES,SUMO1-SIM PPI,GRK2 inh,STEP block,DNMT1 block,LMPTP inh,Scp1 inh,Scp-1 conf,Scp-1 MG ctr,others
COc1ccc(C(=O)OCC[N+]2(C)CCOCC2)cc1,n,n,n,n,n,57,n,n,
O=C(CSc1nc2[nH]ncc2c(=O)[nH]1)Nc1ccccc1C(F)(F)F,n,n,n,n,n,50.8,n,n,
COc1cccc(-c2nc3nc(C)cc(C)n3c2NCc2ccccc2)c1,n,x,x,x,n,x,x,x,
O=c1/c(=C/c2ccc(O)c([N+](=O)[O-])c2)sc2nc3ccccc3n12,n,x,89.9,n,92.0,81.5,81.6,n,Scp-1 Tm shift=9.9
Cc1ccccc1NC(=O)CN1C(=O)N/C(=C\c2ccccc2OCc2ccc(C(=O)O)cc2)C1=O,n,n,n,n,n,102.6,83.1,n,Scp-1 Tm shift=n
O=S1(=O)CC(N2CCCC2)CN1Cc1cn(Cc2ccc(F)cc2)nn1 (stereo not drawn),n,x,x,x,n,x,x,x,
CN(C)S(=O)(=O)n1cc(/C=C(\NC(=O)c2ccccc2F)C(=O)N2CCCCC2)c2ccccc21,n,x,n,n,n,x,x,x,
O=C(NCc1cccnc1)c1cccc(S(=O)(=O)N2CCOCC2)c1,n,n,n,n,n,64,n,n,
COc1cc(/C=N/NC(=O)c2ccncc2)ccc1OCC(=O)Nc1cccc([N+](=O)[O-])c1,n,n,n,n,n,n,x,x,
CCOC(=O)c1cc(=O)nc(N)s1,n,x,n,n,n,x,x,x,
CCOc1ccc(OCCC(=O)N(CC)CC(=O)Nc2ccccc2OC)cc1,n,x,n,n,n,n,x,x,
O=C(COC(=O)Cc1ccc(Cl)cc1)NCc1ccc(Cl)cc1,n,x,n,n,n,x,x,x,
Cc1ccc(Cc2c(-c3ccccc3)nc3cc(C)c(Br)c(C)n23)cc1,n,x,n,n,n,x,x,x,
COc1ccc(-c2nonc2NC(=O)c2ccco2)cc1OC,n,n,n,n,n,57.8,n,n,
Cc1ccc(C(=O)O)cc1NC(=S)NC(=O)Cc1ccccc1,n,n,n,n,n,n,x,x,
O=C(O)c1ccc(CSc2n[nH]c(-c3ccco3)n2)cc1,n,n,n,n,n,52.4,31.7,n,Scp-1 Tm shift=n
O=C(Nc1ccc(F)cc1)C(CCc1ccccc1)N1CCN(c2cccc(C(F)(F)F)n2)CC1 (stereo not drawn),n,x,x,x,n,x,x,x,
NC(=O)c1ccc(NC(=O)COc2ccc(-n3cnnn3)cc2)cc1,n,n,n,n,n,n,x,x,
Cn1nnc(-c2ccc(OCc3ccccc3F)cc2)n1,n,n,n,n,n,64.5,n,n,
Nc1cccc2c1C(=O)c1ccc(Cl)cc1C2=O,n,x,n,n,n,50,n,n,
O=C(COC(=O)/C=C/c1ccco1)Nc1ccc(F)cc1Cl,n,n,n,n,n,50,36,n,Scp-1 Tm shift=n
CC1CCC(NC(=O)C2CCC(CNS(=O)(=O)c3ccc4c(c3)C(C)(C)C(=O)N4C)CC2)CC1 (stereo not drawn),n,x,n,n,n,x,x,x,
CCOc1ccc(N2CC(C(=O)Nc3ccc(N4CCOCC4)cc3)CC2=O)cc1 (stereo not drawn),n,n,n,n,n,n,n,n,
COc1cccc(-c2cnc3c(c2)C(=O)N([C@H](C)CO)C[C@@H](C)[C@H](CN(C)C(=O)Nc2ccccc2F)O3)c1,n,x,n,n,n,x,x,x,
C[N+](C)(C)CCNC(=O)c1ccccc1,n,x,x,x,n,x,x,x,

# Compound activity deposited in PubChem BioAssay by several laboratories.
